# Laboratory results reported in PMC12467390 (ACS infectious diseases, 2025).
# Read-outs that look alike come from different tables or passages of the source.
# How the values were obtained:
# TetX7 [1] = assay: Steady-state TC consumption assay; type: biochemical; conditions: dark; for Apparent IC50 Values, TetX7: no pre-incubation, none detected = no inhibition up to 2.5 mM; for Time-dependence of TetX7 inhibition: pre-incubation 0-240 min
# Tet50 = Tet50 (Unknown prokaryotic organism, UniProt A0A059WYP6); assay: Steady-state TC consumption assay; type: biochemical; conditions: for Apparent decay constant of IC50 versus pre-incubation time: Tet50
# [2] = biological target: 4-hydroxybenzoate-3-monooxygenase (PHBH) (Pseudomonas fluorescens, UniProt P00438); assay: PHBH NADPH consumption assay; type: biochemical
# How it was run: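 PHBH came from a codon-optimized pobA gene expressed in E. coli: grown at 37 °C in LB with kanamycin, induced with 1 mM IPTG at 15 °C for 12–15 h. It was purified by imidazole elution at pH 8.0 and dialyzed overnight. Activity was measured with para-hydroxybenzoic acid as substrate, following NADPH consumption at A340. Time-dependence was assessed by pre-incubating inhibitor with enzyme for varying times before starting the reaction.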
# TetX6 = TetX6 (Chryseobacterium oncorhynchi, UniProt A0A316WTJ0); type: biochemical; conditions: dark; no pre-incubation; none detected = no inhibition up to 2.5 mM
# [3] = system: E. coli DH5αZ1 empty vector (pZE24); assay: MIC by broth microdilution, empty vector control; type: cell-based; conditions: for MIC: Escherichia coli; for MIC, Empty, + TC: presence of 8 μg/mL TC
# [4] = system: E. coli DH5αZ1 expressing TetX7 from pZE24; assay: MIC by broth microdilution, TetX7::pZE24; type: cell-based; conditions: for MIC, TetX7, + TC: presence of 8 μg/mL TC
# [5] = system: E. coli DH5αZ1 expressing Tet50 from pZE24; assay: MIC by broth microdilution, Tet50::pZE24; type: cell-based; conditions: Escherichia coli, read-out: MIC, Tet50, − TC
# TetX7 [6] = assay: Reversibility of TetX7 inhibition by exhaustive dialysis; type: biochemical; conditions: 60 min pre-incubation in the dark; dialysis at 4 °C
# [7] = system: E. coli DH5αZ1 expressing TetX7 from pZE24; conditions: aTC alone, ref [28],[30],[31]; cited from earlier work
# [8] = system: E. coli DH5αZ1 expressing TetX7 or Tet50; conditions: TC at 8 μg/mL; resistant strains; ref [28],[30],[31]; cited from earlier work
# [9] = system: E. coli DH5αZ1 expressing Tet50 from pZE24; conditions: aTC alone, ref [28],[30],[31]; cited from earlier work
# [10] = system: E. coli DH5αZ1 empty vector (pZE24); conditions: aTC alone; empty vector control; ref [28],[30],[31]; cited from earlier work
# [11] = dark, compounds 1 and 2 up to 2.5 mM
# [12] = shielded from light, pre-incubation 0-240 min
# Sequence of Tet50 (A0A059WYP6 whole entry): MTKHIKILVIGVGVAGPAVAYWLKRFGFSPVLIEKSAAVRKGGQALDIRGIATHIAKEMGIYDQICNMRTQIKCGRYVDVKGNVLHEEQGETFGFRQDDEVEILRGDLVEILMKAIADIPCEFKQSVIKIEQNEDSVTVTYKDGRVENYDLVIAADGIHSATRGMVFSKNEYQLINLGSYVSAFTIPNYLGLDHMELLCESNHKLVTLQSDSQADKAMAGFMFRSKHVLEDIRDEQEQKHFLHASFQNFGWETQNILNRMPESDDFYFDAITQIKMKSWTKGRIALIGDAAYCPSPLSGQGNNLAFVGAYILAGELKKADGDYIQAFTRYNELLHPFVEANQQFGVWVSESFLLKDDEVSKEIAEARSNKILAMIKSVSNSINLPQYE
# Sequence of 4-hydroxybenzoate-3-monooxygenase (PHBH) (P00438 whole entry): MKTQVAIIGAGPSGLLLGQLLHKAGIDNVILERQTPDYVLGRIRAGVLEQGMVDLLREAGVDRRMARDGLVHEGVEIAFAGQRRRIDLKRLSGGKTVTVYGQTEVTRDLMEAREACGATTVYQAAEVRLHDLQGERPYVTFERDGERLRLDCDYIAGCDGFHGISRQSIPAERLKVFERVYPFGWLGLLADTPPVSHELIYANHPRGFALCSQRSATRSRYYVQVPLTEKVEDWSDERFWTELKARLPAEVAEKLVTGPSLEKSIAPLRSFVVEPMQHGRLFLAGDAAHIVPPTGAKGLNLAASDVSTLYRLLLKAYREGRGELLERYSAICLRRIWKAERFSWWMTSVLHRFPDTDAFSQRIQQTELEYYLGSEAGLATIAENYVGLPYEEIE
SMILES,Time-dependence of Tet50 inhibition (Tet50; blue light irradiation),"Inhibition of PHBH [2, 11]","MIC, Empty, + TC [3] [µg/mL]",Time-dependence of TetX7 inhibition (TetX7 [1]),Time-dependence of Tet50 inhibition (Tet50; [12]),"MIC, TetX7, + TC [4] [µg/mL]",further results
"CC1(NCc2ccccc2)CC1 [Compound 1, N-(1-methyl)cyclopropylbenzylamine]",inhibit Tet50 in a time-dependent manner,no inhibition,,,,,"Apparent IC50 Values, TetX7 (TetX7 [1]): none detected^a; Inhibition of PHBH ([2]; blue light irradiation): potent time-dependent and dose-dependent inhibition; Apparent IC50 Values, TetX6 (TetX6): none detected^a"
"C#CCN(C)Cc1ccccc1 [Compound 2, N-methyl-N-benzyl-propargylamine]",inhibit Tet50 in a time-dependent manner,no inhibition,,,,,"Apparent IC50 Values, TetX7 (TetX7 [1]): none detected^a; Inhibition of PHBH ([2]; blue light irradiation): potent time-dependent and dose-dependent inhibition; Apparent IC50 Values, TetX6 (TetX6): none detected^a"
"Cc1c2c(c(O)c3c(O)c(CNC4(C)CC4)ccc13)C(=O)[C@]1(O)C(=O)C(C(N)=O)=C(O)[C@@H](N(C)C)[C@@H]1C2.Cl [Compound 3, (4S,4aS,12aS)-4-(dimethylamino)-3,10,11,12a-tetrahydroxy-6-methyl-9-(((1-methylcyclopropyl)amino)methyl)-1,12-dioxo-1,4,4a,5,12,12a-hexahydrotetracene-2-carboxamide hydrochloride]",,Inhibition was detected,<1,did not observe any time-dependence,clear decrease in the apparent IC50 value correlating to longer enzyme–inhibitor pre-incubation times,8,"MIC ([3]; read-out: MIC, Empty, − TC): 32 µg/mL; Apparent decay constant of IC50 versus pre-incubation time (Tet50; blue light irradiation): 0.9 ± 0.3 min⁻¹; Time-dependence of PHBH inhibition ([2]; dark): time-dependence was observed"
"C#CCNCc1ccc2c(C)c3c(c(O)c2c1O)C(=O)[C@]1(O)C(=O)C(C(N)=O)=C(O)[C@@H](N(C)C)[C@@H]1C3.Cl [Compound 4, (4S,4aS,12aS)-4-(dimethylamino)-3,10,11,12a-tetrahydroxy-6-methyl-1,12-dioxo-9-((prop-2-yn-1-ylamino)methyl)-1,4,4a,5,12,12a-hexahydrotetracene-2-carboxamide hydrochloride]",slower time-dependent inactivation,Inhibition was detected,<1,did not observe any time-dependence,clear decrease in the apparent IC50 value correlating to longer enzyme–inhibitor pre-incubation times,2,"MIC [5]: 32 µg/mL; MIC ([3]; read-out: MIC, Empty, − TC): 32 µg/mL; Time-dependence of PHBH inhibition ([2]; dark): time-dependence was observed"
"C#CCN(C)Cc1ccc2c(C)c3c(c(O)c2c1O)C(=O)[C@]1(O)C(=O)C(C(N)=O)=C(O)[C@@H](N(C)C)[C@@H]1C3 [Compound 5, (4S,4aS,12aS)-4-(dimethylamino)-3,10,11,12a-tetrahydroxy-6-methyl-9-((methyl(prop-2-yn-1-yl)amino)methyl)-1,12-dioxo-1,4,4a,5,12,12a-hexahydrotetracene-2-carboxamide]",time- and light- dependent irreversible inactivation of Tet50,,<1,did not observe any time-dependence,clear decrease in the apparent IC50 value correlating to longer enzyme–inhibitor pre-incubation times,2,"Apparent decay constant of IC50 versus pre-incubation time (Tet50; blue light irradiation): 0.5 ± 0.1 min⁻¹; MIC ([4]; Escherichia coli, read-out: MIC, TetX7, − TC): 64 µg/mL; TetX7 activity after exhaustive dialysis versus before (TetX7 [6]): reversed upon exhaustive dialysis"
"CN(C)[C@@H]1C(O)=C(C(N)=O)C(=O)[C@@]2(O)C(O)=C3C(=O)c4c(O)cccc4[C@@](C)(O)[C@H]3C[C@@H]12 [TC, tetracycline, reference compound]",,,,,,,MIC ([3]; read-out: MIC of TC): 1 µg/mL
"Cc1c2c(c(O)c3c(O)cccc13)C(=O)[C@]1(O)C(=O)C(C(N)=O)=C(O)[C@@H](N(C)C)[C@@H]1C2 [aTC, anhydrotetracycline]",time-dependent inhibition,Inhibition was detected,,did not observe any time-dependence,not time-dependent,,MIC of aTC [7]: 8 µg/mL; Inhibitor concentration that rescues growth inhibitory activity of TC [8]: ≥ 2 µg/mL; MIC of aTC [9]: 8 µg/mL; MIC of aTC [10]: 4 µg/mL
